From ChEMBL document CHEMBL1148491, “Synthesis and pharmacological characterization of nicotinic acetylcholine receptor properties of (+)- and (-)-pyrido-[3,4-b]homotropanes” (J Med Chem, 2006) come the findings set out here.

Test [1] has as its target Neuronal acetylcholine receptor; alpha4/beta2 (Rattus norvegicus, UniProt P09483+P12390). The experiment in a line: Displacement of [3H]epibatidine from alpha-4-beta-2 nACHR in rat cerebral cortex. Type of test: tissue-based. In general terms: Loss of bound radioactivity is the signal in a displacement assay; it reports binding, not function.
The species entered for test [2] is Mus musculus. The experiment in a line: Spontaneous activity in mouse. The format is functional. In short, it runs like this: (§1)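 Mice placed in individual photocell activity cages 5 min after sc injection (0.9% saline vehicle). Photocell beam interruptions were counted over the next 10 min.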
In test [3] the test system is Rattus norvegicus. The experiment in a line: Antagonist activity on nicotine discrimination in rat at 3 mg/kg by lever press assay. On the set-up: scale not given: the % may be the effect or the level left. Type of test: functional. In short, it runs like this: (§2)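 Pretreatment with the test dose sc was followed 10 min later by 0.4 mg/kg (-)-nicotine, then a 15-min test session. Readouts: % nicotine-lever responding and response rate.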

Test [4] has as its system Mus musculus. The experiment in a line: Antinociceptive activity in mouse by tail flick assay at 10 mg/kg. Type of test: functional. The essentials:
(§3)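 Mouse tail-flick: tail exposed to a heat lamp and flick latency recorded. A control latency (2-4 s) was taken before treatment and a test latency after drug. Response given as %MPE = (test - control)/(maximum - control) × 100. ED50 with 95% confidence limits from unweighted least-squares linear regression.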
On the technique in general: Hot-plate and tail-flick tests time the reaction to a heat stimulus.

The species named for test [5] is Mus musculus. The experiment in a line: Hypothermia in mouse. The format is functional. In short, it runs like this:
(§4)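 Rectal temperature in mice measured by thermistor probe inserted 24 mm, read just before and at several times after sc injection (saline vehicle). Readout is the before-after difference for each mouse; ambient temperature 21-24 °C.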

The species named for test [6] is Mus musculus. The experiment in a line: Antagonist effect on nicotine-induced antinociceptive activity in mouse by hot plate assay. The format is functional.
Test [7] has as its system Rattus norvegicus. The experiment in a line: Agonist activity on nicotine discrimination in rat at 3 mg/kg by lever press assay. Type of test: functional. In short, it runs like this:
(§5)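 Substitution tests were 15-min sessions starting 10 min after sc injection, with either lever reinforced. A rat was tested only if it made ≥80% injection-appropriate responses on the prior training day. Readouts: % nicotine-lever responding and response rate.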

The subject of test [8] is Mus musculus. The experiment in a line: Antinociceptive activity in mouse by hot plate assay at 10 mg/kg, sc after 5 mins. The format is functional. The conditions noted are these: route subcutaneous. The essentials:
(§6)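 Mouse hot-plate at 55.0 °C in a 10-cm glass cylinder. Two control latencies were taken ≥10 min apart (normal 8-12 s), scored by jumping or paw licking. Mice were tested 5 min after sc injection. Response given as %MPE = (test - control)/(maximum - control) × 100.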

The species named for test [9] is Mus musculus. The experiment in a line: Antagonist effect against nicotine-induced antinociceptive activity in mouse by tail flick assay. The format is functional.
The subject of test [10] is Mus musculus. The experiment in a line: Antagonist effect on nicotine-induced antinociceptive activity in mouse by hot plate assay at […]. The format is functional. Also on record: scale not given: the % may be the effect or the level left.
Test [11] deals with Rattus norvegicus. The experiment in a line: Antagonist activity on nicotine discrimination in rat at 0.3 mg/kg by lever press assay. The format is functional. Also on record: scale not given: the % may be the effect or the level left. The essentials: as §2
For test [12], the target named is T1, Neuronal acetylcholine receptor; alpha4/beta2 (Homo sapiens, UniProt P17787+P43681). The experiment in a line: Intrinsic activity at human alpha-4-beta-2 nACHR in SH-EP1 cells relative to ACh. Type of test: functional, cell-based.
Test [13] deals with Mus musculus. The experiment in a line: Antagonist effect on nicotine-induced hypothermia in mouse at […]. On the set-up: scale not given: the % may be the effect or the level left. The format is functional.
For test [14], the system named is Rattus norvegicus. The experiment in a line: Agonist activity on nicotine discrimination in rat at 0.56 mg/kg by lever press assay. The format is functional. In short, it runs like this: as §5
For test [15], the system named is Mus musculus. The experiment in a line: Antagonist effect on nicotine-induced antinociceptive activity in mouse by tail flick assay at […]. The format is functional. Also on record: scale not given: the % may be the effect or the level left.
In test [16] the test system is Mus musculus. The experiment in a line: Antinociceptive activity in mouse by hot plate assay at 1 mg/kg, sc after 5 mins. The format is functional. The conditions noted are these: route subcutaneous. The essentials: as §6
Test [17] deals with Mus musculus. The experiment in a line: Antinociceptive activity in mouse by tail flick assay at 1 mg/kg. Type of test: functional. The essentials:
as §3

The target in test [18] is T1, Neuronal acetylcholine receptor; alpha4/beta2. The experiment in a line: Agonist activity at human alpha-4-beta-2 nACHR in SH-EP1 cells by patch-clamp assay at 10 uM. Type of test: functional, cell-based. A general note: In patch-clamp work, channel activity is measured electrically.
For test [19], the system named is Mus musculus. The experiment in a line: Antinociceptive activity in mouse by tail flick assay at 10 ug administered intrathecally. Type of test: functional, organism-based. In short, it runs like this: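 Tail-flick latency to a heat lamp in mice after intrathecal injection of 10 µg/mouse.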
For test [20], the target named is T1, Neuronal acetylcholine receptor; alpha4/beta2. The experiment in a line: Antagonist activity at human alpha-4-beta-2 nACHR in SH-EP1 cells by patch-clamp assay at 10 uM. On the set-up: scale not given: the % may be the effect or the level left. The format is functional, cell-based.
Test [21] concerns the target Neuronal acetylcholine receptor subunit alpha-7 (Homo sapiens) (UniProt P36544). The experiment in a line: Displacement of [125I]iodoMLA from alpha-7 nACHR at 10 uM. The conditions noted are these: Rattus norvegicus.
Test [22] addresses T2, Neuronal acetylcholine receptor; alpha3/beta4 (Rattus norvegicus) (UniProt P04757+P12392). The experiment in a line: Antagonist activity at rat alpha-3-beta-4 nACHR in HEK293 cells by patch-clamp assay at 10 uM. Type of test: functional, cell-based. On the set-up: scale not given: the % may be the effect or the level left.
For test [23], the target named is T1, Neuronal acetylcholine receptor; alpha4/beta2. The experiment in a line: Activity at human alpha-4-beta-2 nACHR assessed as inhibition of ACh-induced current in SH-EP1 cells at 40 uM. Type of test: functional, cell-based. On the set-up: scale not given: the % may be the effect or the level left.
The target in test [24] is T2, Neuronal acetylcholine receptor; alpha3/beta4 (Rattus norvegicus). The experiment in a line: Agonist activity at rat alpha3beta4 nACHR in HEK293 cells by patch-clamp assay at 10 uM. The format is functional, cell-based.
The subject of test [25] is Mus musculus. The experiment in a line: Spontaneous activity in mouse at 5 mg/kg. Type of test: functional. In short, it runs like this: as §1
The test system of test [26] is Mus musculus. The experiment in a line: Hypothermia in mouse at 5 mg/kg. Type of test: functional, organism-based. Also on record: dose 5 mg/kg. The essentials: as §4
Test [27] has as its system Mus musculus. The experiment in a line: Antinociceptive activity in sc dosed mouse by hot plate assay after 5 mins.
Test [28] is filed under the species Mus musculus. The experiment in a line: Antinociceptive activity in mouse by tail flick assay.

A word on the Ki: it is a measure of affinity in units of concentration, obtained from inhibition or displacement. As a reminder, the ED50 is the midpoint of the dose-response relation. One may read the EC50 as the concentration at which the effect is half-maximal. As usually defined, the inhibition is the share of the control response that was lost under treatment.

Each structure is given as a SMILES string. Activity calls are given as the source filed them. The calls are words filed in the database; no cut-off is given here.

Neuronal acetylcholine receptor; alpha4/beta2 (Rattus norvegicus, UniProt P09483+P12390), sequence (P09483 whole entry): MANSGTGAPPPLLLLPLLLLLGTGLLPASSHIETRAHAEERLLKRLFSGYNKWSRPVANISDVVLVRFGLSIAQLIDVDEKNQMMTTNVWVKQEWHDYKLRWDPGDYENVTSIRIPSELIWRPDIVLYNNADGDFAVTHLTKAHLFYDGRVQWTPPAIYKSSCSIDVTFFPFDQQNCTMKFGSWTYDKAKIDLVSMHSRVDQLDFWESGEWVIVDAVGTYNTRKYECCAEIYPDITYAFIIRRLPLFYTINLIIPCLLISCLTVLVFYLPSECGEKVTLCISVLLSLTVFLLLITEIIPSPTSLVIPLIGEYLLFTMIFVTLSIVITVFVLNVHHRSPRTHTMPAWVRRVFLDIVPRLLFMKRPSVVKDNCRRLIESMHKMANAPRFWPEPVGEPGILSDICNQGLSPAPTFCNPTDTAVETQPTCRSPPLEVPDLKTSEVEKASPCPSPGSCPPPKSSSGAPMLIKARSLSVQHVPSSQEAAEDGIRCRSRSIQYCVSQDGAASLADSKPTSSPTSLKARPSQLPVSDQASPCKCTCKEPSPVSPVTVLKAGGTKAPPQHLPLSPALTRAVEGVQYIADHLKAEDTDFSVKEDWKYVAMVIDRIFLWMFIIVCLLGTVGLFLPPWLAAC
Neuronal acetylcholine receptor; alpha4/beta2 (Rattus norvegicus, UniProt P09483+P12390), sequence (P12390 whole entry): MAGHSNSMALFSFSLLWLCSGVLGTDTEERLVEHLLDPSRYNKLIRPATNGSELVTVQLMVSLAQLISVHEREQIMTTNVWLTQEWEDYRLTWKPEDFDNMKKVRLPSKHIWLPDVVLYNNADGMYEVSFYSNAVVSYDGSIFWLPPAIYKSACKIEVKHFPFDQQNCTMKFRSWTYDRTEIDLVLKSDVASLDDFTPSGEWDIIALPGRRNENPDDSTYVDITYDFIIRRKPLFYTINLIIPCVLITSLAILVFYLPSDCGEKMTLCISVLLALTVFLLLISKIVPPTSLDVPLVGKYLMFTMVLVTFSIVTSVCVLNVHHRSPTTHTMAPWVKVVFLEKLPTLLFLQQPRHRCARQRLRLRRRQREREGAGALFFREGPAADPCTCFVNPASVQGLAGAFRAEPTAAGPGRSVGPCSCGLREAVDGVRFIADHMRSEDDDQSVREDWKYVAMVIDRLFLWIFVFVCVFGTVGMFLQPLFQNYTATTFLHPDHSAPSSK
Neuronal acetylcholine receptor subunit alpha-7 (Homo sapiens), sequence (P36544 whole entry): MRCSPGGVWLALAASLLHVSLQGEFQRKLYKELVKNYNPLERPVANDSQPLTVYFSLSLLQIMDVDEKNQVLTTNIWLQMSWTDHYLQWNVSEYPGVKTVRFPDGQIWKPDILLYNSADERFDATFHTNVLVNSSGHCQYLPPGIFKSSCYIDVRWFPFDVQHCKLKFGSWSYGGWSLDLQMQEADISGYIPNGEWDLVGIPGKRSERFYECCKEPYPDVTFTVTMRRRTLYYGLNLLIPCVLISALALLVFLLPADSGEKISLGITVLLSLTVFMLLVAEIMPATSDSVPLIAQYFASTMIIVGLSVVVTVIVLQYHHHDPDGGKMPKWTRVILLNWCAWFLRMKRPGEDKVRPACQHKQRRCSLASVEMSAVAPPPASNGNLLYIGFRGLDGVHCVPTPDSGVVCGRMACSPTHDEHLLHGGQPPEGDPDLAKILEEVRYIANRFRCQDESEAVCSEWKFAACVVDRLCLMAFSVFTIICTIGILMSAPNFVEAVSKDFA
T1 sequence (P17787 whole entry): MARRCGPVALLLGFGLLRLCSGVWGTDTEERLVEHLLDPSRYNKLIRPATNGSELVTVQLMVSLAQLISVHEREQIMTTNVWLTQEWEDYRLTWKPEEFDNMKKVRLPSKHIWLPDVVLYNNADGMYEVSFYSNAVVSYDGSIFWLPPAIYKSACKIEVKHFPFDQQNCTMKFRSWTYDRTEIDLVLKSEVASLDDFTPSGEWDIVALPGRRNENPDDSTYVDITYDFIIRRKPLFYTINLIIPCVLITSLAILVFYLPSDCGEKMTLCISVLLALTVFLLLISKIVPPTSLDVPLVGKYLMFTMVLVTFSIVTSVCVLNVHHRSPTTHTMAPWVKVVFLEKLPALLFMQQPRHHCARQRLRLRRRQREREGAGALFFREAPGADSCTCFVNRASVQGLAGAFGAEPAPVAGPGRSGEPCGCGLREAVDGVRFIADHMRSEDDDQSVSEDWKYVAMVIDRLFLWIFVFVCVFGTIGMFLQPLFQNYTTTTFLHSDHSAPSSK
T1 sequence (P43681 whole entry): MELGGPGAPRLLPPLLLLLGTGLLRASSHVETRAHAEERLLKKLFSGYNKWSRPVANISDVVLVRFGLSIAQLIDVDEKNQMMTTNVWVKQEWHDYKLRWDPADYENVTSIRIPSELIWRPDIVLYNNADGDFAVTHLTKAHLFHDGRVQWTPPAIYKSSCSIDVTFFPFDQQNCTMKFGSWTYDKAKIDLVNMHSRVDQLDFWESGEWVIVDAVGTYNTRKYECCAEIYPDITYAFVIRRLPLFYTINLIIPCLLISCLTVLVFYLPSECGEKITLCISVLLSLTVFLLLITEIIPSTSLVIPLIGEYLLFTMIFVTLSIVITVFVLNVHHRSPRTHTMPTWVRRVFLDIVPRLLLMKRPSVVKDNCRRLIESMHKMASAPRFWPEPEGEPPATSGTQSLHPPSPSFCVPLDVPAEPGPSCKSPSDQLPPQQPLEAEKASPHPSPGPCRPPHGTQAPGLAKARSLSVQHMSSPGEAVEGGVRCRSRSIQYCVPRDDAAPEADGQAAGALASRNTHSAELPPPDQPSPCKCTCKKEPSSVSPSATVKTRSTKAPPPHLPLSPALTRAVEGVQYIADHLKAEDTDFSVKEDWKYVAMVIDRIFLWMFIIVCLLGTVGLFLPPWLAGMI

Regarding `c1cc2c(cn1)C1CCC(CC2)N1` (racemic), the inhibition constant (Ki) in [1] amounted to 0.0061 µM. The ED50 in [2] (Mus musculus, read-out: ED50) worked out at 2600 µg/kg; in [5] (Mus musculus, read-out: ED50), 1600 µg/kg. Also, the Activity in [3] is 84%; in [4], 12%; in test [7] it was 17%; in [8] it was 2%. The AD50 came out at 1000 µg/kg in test [6] and 5 µg/kg in test [9].
Take `c1cc2c(cn1)C1CCC(CC2)N1` (single isomer, unassigned; (+)) [listing 1 of 2 here]: the Activity in test [10] stood at 5%; in [11], 96%; in test [13] it was 0%; in [14], 44.5%; in test [15], 0%; in test [16] it was 8%. The compound also registered an Activity in [17] of 8%. In addition, affinity in test [1] was put at a Ki of 0.00129 µM. Moreover, the ED50 came out at 2000 µg/kg in test [2] and 2900 µg/kg in [5]. Also, the concentration giving a half-maximal response (EC50) in test [12] was determined as 5.5 µM.
Consider `c1cc2c(cn1)C1CCC(CC2)N1` (single isomer, unassigned; (+)) [listing 2 of 2 here], for which the Activity was 28% in [18]; 117% in [20]; 17% in [12]; 101% in test [22]; 10% in test [23]; 13% in test [24]. For the same compound, the outcome in test [19] was inactive. The inhibition in [21] is less than 50%.
In [1], `c1cc2c(cn1)C1CCC(CC2)N1` (single isomer, unassigned; (-)) [listing 1 of 2 here] yielded a Ki of 0.35 µM. Besides, the AD50 stood at 0.8 µg/kg in [6] and 0.07 µg/kg in [9]. The Activity in test [25] was 10%; in [16], 2%; in test [7], 23.8%; in [17], 2%.
Consider `c1cc2c(cn1)C1CCC(CC2)N1` (single isomer, unassigned; (-)) [listing 2 of 2 here], for which the Activity in test [18] came to 0%; in [20], 89%; in [22] it was 93%; in test [24], 0.9%. The outcome in test [19] was inactive. Besides, the outcome in test [26] was Active. The inhibition in test [21] came out at 50%.
Turning to `Clc1ccc([C@@H]2C[C@H]3CC[C@@H]2N3)cn1` [(+)-EPIBATIDINE], the ED50 was determined as 4 µg/kg in test [27]; 1 µg/kg in [2] (Mus musculus, read-out: ED50); 4 µg/kg in [5] (Mus musculus, read-out: ED50); 0.6 µg/kg in test [28].
`Clc1ccc([C@H]2C[C@@H]3CC[C@H]2N3)cn1` [(-)-EPIBATIDINE]: the 50% effective dose (ED50) came to 4 µg/kg in test [27]; 1 µg/kg in test [2] (Mus musculus, read-out: ED50); 4 µg/kg in test [5] (Mus musculus, read-out: ED50); 6 µg/kg in test [28].
Regarding `CN1CCC[C@H]1c1cccnc1` [NICOTINE], the ED50 in test [27] was determined as 650 µg/kg; in test [2] (Mus musculus, read-out: ED50) it was 500 µg/kg; in test [5] (Mus musculus, read-out: ED50) it was 1000 µg/kg; in test [28] it was 1300 µg/kg.
On to `CN1CCC[C@@H]1c1cccnc1` [R-NICOTINE], for which the ED50 in test [27] amounted to 3900 µg/kg; in [2] (Mus musculus, read-out: ED50) it was 2900 µg/kg; in test [5] (Mus musculus, read-out: ED50), 7600 µg/kg; in test [28] it was 8000 µg/kg.
